Measured values from ChEMBL document CHEMBL1159052 (Bioorg Med Chem, 2010).

Experiments:
[1] = Displacement of [3H]MLA from alpha7 nAChR in rat brain homogenate by liquid scintillation spectrophotometry; type: tissue-based
In short: (§1)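 Membranes came from whole brain minus cortex and cerebellum, washed in Krebs-HEPES buffer at pH 7.5, 100–140 μg protein per tube. IC50 came from a curve fit; Ki by Cheng-Prusoff. At least four experiments, each in duplicate.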

[2] = target: T1, Neuronal acetylcholine receptor; alpha4/beta2 (Rattus norvegicus, UniProt P09483+P12390); experiment: Displacement of [3H]nicotine from alpha4beta2 nAChR in rat brain homogenate by liquid scintillation spectrophotometry; type: tissue-based; in short: as §1
T1 sequence (P09483 whole entry): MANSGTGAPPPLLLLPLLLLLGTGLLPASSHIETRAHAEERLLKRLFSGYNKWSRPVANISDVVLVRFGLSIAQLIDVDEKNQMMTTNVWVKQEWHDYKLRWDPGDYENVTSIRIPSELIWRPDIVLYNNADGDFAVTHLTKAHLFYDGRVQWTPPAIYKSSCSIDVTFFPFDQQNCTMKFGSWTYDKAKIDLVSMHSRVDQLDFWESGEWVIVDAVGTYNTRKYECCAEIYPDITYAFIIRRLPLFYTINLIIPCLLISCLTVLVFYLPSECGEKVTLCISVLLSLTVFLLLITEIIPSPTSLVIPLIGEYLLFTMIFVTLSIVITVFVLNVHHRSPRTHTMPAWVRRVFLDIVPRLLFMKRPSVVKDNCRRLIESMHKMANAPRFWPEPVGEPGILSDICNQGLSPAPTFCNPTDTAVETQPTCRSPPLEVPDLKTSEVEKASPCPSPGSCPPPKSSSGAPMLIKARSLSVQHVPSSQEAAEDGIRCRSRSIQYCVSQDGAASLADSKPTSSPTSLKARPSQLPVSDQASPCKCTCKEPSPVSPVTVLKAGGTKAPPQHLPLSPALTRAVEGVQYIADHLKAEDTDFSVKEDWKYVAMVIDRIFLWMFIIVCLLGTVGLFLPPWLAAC
T1 sequence (P12390 whole entry): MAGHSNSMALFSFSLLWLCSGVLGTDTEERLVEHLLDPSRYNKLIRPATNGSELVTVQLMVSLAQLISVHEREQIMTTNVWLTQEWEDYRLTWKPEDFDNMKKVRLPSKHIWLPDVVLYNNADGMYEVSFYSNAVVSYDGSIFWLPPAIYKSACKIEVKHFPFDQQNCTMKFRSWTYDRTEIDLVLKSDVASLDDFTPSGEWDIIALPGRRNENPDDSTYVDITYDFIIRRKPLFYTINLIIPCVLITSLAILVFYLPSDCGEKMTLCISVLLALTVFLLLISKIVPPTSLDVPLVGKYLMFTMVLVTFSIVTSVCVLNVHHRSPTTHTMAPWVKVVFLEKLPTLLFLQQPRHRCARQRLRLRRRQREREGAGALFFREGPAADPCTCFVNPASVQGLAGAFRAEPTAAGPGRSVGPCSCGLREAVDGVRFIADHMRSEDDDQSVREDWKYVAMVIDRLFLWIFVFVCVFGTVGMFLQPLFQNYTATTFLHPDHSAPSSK

[3] = target: Sodium-dependent dopamine transporter (Rattus norvegicus, UniProt P23977); experiment: Inhibition of [3H]DA uptake at DAT in rat brain striatal synaptosomes by liquid scintillation spectrophotometry; type: subcellular
Sequence of Sodium-dependent dopamine transporter (P23977 whole entry): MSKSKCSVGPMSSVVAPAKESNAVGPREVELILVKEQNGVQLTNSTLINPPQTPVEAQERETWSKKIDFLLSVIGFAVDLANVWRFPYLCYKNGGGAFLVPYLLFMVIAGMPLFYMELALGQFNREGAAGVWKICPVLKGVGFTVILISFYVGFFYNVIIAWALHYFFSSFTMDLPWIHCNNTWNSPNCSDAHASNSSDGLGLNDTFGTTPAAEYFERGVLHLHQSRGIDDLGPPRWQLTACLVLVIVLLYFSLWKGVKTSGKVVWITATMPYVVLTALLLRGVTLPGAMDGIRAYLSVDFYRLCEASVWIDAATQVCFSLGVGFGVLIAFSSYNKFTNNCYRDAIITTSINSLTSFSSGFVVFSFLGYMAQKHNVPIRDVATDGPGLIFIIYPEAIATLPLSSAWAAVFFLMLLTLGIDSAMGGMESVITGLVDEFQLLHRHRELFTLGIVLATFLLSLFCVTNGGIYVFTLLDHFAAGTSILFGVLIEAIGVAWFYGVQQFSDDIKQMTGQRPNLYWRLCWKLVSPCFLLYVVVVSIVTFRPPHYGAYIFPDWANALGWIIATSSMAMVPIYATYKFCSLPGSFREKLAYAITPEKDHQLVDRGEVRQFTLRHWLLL
In short: (§2)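 Synaptosomes were striatal for [3H]DA and hippocampal for [3H]5-HT, as P2 pellets in oxygenated Krebs with pargyline and ascorbate (pH 7.4), protein 400 μg/ml. Drug at […] was preincubated 10 min at 34 °C, then 10 nM tritiated substrate was added for 10 min. Uptake was stopped with ice-cold buffer and filtered on GF/B. Nonspecific uptake used 10 μM nomifensine (DA) or 10 μM fluoxetine (5-HT). Duplicates; IC50 by curve fit; Ki by Cheng-Prusoff.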

[4] = target: Sodium-dependent serotonin transporter (Rattus norvegicus, UniProt P31652); experiment: Inhibition of [3H]5HT uptake at SERT in rat brain hippocampal synaptosomes by liquid scintillation spectrophotometry; type: subcellular, Hippocampus; in short: as §2
Sequence of Sodium-dependent serotonin transporter (P31652 whole entry): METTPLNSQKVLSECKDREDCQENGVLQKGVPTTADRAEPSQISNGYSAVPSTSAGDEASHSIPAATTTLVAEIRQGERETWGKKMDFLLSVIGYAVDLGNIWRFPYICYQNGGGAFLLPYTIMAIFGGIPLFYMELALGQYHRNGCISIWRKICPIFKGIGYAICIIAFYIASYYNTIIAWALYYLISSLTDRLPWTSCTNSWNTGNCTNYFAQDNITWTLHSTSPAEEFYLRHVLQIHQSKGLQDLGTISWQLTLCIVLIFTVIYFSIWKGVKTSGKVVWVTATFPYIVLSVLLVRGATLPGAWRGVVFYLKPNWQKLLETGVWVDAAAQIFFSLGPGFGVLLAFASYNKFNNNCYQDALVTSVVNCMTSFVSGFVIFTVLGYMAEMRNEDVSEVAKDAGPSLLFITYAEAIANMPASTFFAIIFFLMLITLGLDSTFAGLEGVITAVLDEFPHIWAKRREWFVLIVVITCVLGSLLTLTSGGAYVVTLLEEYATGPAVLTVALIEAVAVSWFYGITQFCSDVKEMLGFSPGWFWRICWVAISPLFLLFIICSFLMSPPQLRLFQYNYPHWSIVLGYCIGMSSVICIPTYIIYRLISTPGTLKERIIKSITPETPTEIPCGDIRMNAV

[5] = target: T2, Synaptic vesicular amine transporter (Rattus norvegicus, UniProt Q01827); experiment: Displacement of [3HDTBZ from VMAT2 in rat whole brain vesicles by liquid scintillation spectrophotometry
T2 sequence (Q01827 whole entry): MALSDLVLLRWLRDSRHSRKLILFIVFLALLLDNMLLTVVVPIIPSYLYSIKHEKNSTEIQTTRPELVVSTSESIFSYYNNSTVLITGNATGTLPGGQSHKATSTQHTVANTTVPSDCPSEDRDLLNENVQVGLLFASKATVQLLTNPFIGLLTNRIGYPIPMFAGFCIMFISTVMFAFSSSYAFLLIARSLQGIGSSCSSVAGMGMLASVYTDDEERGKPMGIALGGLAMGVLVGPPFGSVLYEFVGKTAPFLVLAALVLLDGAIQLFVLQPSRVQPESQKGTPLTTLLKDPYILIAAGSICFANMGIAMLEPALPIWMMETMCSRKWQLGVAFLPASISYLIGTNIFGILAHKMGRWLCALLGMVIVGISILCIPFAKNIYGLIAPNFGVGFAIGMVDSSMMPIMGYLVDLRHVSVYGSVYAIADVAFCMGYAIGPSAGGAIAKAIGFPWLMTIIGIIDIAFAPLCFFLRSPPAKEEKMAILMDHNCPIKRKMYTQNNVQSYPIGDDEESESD
In short: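 Vesicles came from rat whole brain minus cerebellum, by hypotonic lysis and 100,000g pelleting, in HEPES/potassium-tartrate/MgSO4 buffer at pH 7.5, 15 μg protein per 100 μl. Final radioligand was 3 nM [3H]MTBZ or [3H]DTBZ, run in duplicate. […] Samples were filtered on PEI-soaked GF/B. Ki values come from at least four independent experiments.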

[6] = target: T2, Synaptic vesicular amine transporter; experiment: Displacement of [3H]MTBZ from VMAT2 in rat whole brain vesicles by liquid scintillation spectrophotometry
In short: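 Vesicles came from rat whole brain minus cerebellum, by hypotonic lysis and 100,000g pelleting, in HEPES/potassium-tartrate/MgSO4 buffer at pH 7.5, 15 μg protein per 100 μl. Final radioligand was 3 nM [3H]MTBZ or [3H]DTBZ, run in duplicate. Samples were filtered on PEI-soaked GF/B. Ki values come from at least four independent experiments.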

[7] = target: T1, Neuronal acetylcholine receptor; alpha4/beta2; experiment: Antagonist activity at alpha4beta2 nAChR in rat brain synaptosomes assessed as inhibition of nicotine-induced 86Rb+ efflux by liquid scintillation spectrophotometry; type: functional, subcellular
[8] = target: Synaptic vesicular amine transporter (Homo sapiens, UniProt Q05940); experiment: Binding affinity to VMAT2 receptor
Sequence of Synaptic vesicular amine transporter (Homo sapiens, UniProt Q05940) (Q05940 whole entry): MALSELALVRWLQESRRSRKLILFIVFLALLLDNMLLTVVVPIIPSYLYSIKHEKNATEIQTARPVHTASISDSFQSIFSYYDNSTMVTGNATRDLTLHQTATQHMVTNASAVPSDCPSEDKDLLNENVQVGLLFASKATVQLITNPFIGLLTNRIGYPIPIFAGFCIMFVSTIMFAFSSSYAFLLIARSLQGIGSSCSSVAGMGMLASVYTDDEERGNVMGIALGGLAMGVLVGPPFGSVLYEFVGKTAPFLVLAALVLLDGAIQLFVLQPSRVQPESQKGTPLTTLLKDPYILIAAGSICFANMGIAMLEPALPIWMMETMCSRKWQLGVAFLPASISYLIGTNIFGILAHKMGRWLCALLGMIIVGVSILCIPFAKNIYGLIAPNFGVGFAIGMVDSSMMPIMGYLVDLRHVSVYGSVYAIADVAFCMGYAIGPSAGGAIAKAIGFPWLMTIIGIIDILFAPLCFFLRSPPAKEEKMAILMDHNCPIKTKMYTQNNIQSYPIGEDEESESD

| SMILES | Ki [1] [µM] | Ki [2] [µM] | Ki [3] [µM] | Ki [4] [µM] | Ki [5] [µM] | Ki [6] [µM] | IC50 [7] [µM] | Ki [8] [µM] |
| --- | --- | --- | --- | --- | --- | --- | --- | --- |
| CN1C(CC(=O)c2ccccc2)CCC[C@H]1CC(OS(=O)(=O)c1ccc([N+](=O)[O-])cc1)c1ccccc1 (single isomer, unassigned) | 53.8 | 0.013 | 19.9 | 18.1 | 4.23 | – | – | – |
| CN1[C@@H](CC(=O)c2ccccc2)CCC[C@H]1C[C@H](OS(=O)(=O)c1ccc2ccccc2c1)c1ccccc1 | 18.5 | 0.01 | 13.4 | 5.06 | 2.48 | – | – | – |
| CCC(=O)OC(C[C@@H]1CCCC(CC(=O)c2ccccc2)N1C)c1ccccc1 (single isomer, unassigned) | 8.86 | 0.15 | 6.88 | 4.87 | – | 4.75 | – | – |
| CN1C(CC(=O)c2ccccc2)CCC[C@H]1CC(OS(=O)(=O)c1ccc(F)cc1)c1ccccc1 (single isomer, unassigned) | 24.2 | 0.012 | 17.9 | 4.68 | 3 | – | – | – |
| CC(C)S(=O)(=O)OC(C[C@@H]1CCCC(CC(=O)c2ccccc2)N1C)c1ccccc1 (single isomer, unassigned) | 47.7 | 0.015 | 4.6 | 16.1 | 2.09 | – | – | – |
| CN1[C@@H](CC(=O)c2ccccc2)CCC[C@H]1C[C@H](OC(=O)c1cccs1)c1ccccc1 | 36.2 | 0.86 | 3.02 | 9.7 | – | 6.37 | – | – |
| CCCCS(=O)(=O)OC(C[C@@H]1CCCC(CC(=O)c2ccccc2)N1C)c1ccccc1 (single isomer, unassigned) | 41 | 0.011 | 11.8 | 5.16 | 1.98 | – | – | – |
| CN1C(CC(=O)c2ccccc2)CCC[C@H]1CC(OS(=O)(=O)c1ccc(Cl)cc1)c1ccccc1 (single isomer, unassigned) | > 100 | 0.016 | 10.8 | 4.38 | 3.24 | – | – | – |
| CC(=O)OC(C[C@@H]1CCCC(CC(=O)c2ccccc2)N1C)c1ccccc1 (single isomer, unassigned) | > 100 | 0.07 | 4.64 | 31.4 | – | 8.05 | – | – |
| CN1[C@@H](CC(=O)c2ccccc2)CCC[C@H]1C[C@H](OS(=O)(=O)c1cccs1)c1ccccc1 | 53.8 | 0.013 | 19.9 | 18.1 | 4.23 | – | – | – |
| CN1C(CC(=O)c2ccccc2)CCC[C@H]1CC(OS(=O)(=O)Cc1ccccc1)c1ccccc1 (single isomer, unassigned) | 46.6 | 0.013 | 14.7 | 4.52 | 3.98 | – | – | – |
| Cc1ccc(S(=O)(=O)OC(C[C@@H]2CCCC(CC(=O)c3ccccc3)N2C)c2ccccc2)cc1 (single isomer, unassigned) | 18 | 0.005 | 29.1 | 16.2 | 10.8 | – | 0.002 | – |
| CCCC(=O)OC(C[C@@H]1CCCC(CC(=O)c2ccccc2)N1C)c1ccccc1 (single isomer, unassigned) | > 100 | 0.5 | 4.82 | 12.2 | – | 3.38 | – | – |
| CC(C)C(=O)OC(C[C@@H]1CCCC(CC(=O)c2ccccc2)N1C)c1ccccc1 (single isomer, unassigned) | > 100 | 0.06 | 2.38 | 1.06 | – | 2.61 | – | – |
| COc1ccc(C(=O)O[C@@H](C[C@@H]2CCC[C@H](CC(=O)c3ccccc3)N2C)c2ccccc2)cc1 | 18.4 | 19.3 | 3.8 | 2.04 | – | 2.98 | – | – |
| Cc1ccc(C(=O)O[C@@H](C[C@@H]2CCC[C@H](CC(=O)c3ccccc3)N2C)c2ccccc2)cc1 | > 100 | 1.62 | 2.06 | 1.51 | – | 1.76 | – | – |
| CN1C(CC(=O)c2ccccc2)CCC[C@H]1CC(OS(=O)(=O)c1ccccc1)c1ccccc1 (single isomer, unassigned) | 34.8 | 0.008 | 10.7 | 37.3 | 3.5 | – | 1.6 | – |
| CN1C(CC(=O)c2ccccc2)CCC[C@H]1CC(OC(=O)c1ccccc1)c1ccccc1 (single isomer, unassigned) | > 100 | 2.87 | 2.31 | 2.07 | – | 1.53 | 0.85 | – |
| CN1[C@@H](CCc2cccc3ccccc23)CCC[C@H]1CCc1cccc2ccccc12 | – | – | – | – | – | – | – | 0.63 |
| CN1[C@@H](CC(=O)c2ccccc2)CCC[C@H]1C[C@H](OS(=O)(=O)c1cccc2ccccc12)c1ccccc1 | > 100 | 0.017 | 4.14 | 34.5 | 4.12 | – | – | – |
